Experimental data reported in ChEMBL document CHEMBL2151018, “Bioassay-guided investigation of the Tanzanian plant Pyrenacantha kaurabassana for potential anti-HIV-active compounds” (J Nat Prod, 2012).
Values after ≈ are worked out from the molar mass of the structure shown.

Columns and labels:
[1] = tested on: Human immunodeficiency virus 1; experiment: Antiviral activity against CXCR4-tropic HIV1 NL4-3 infected in HEK293T cells assessed as inhibition of viral replication after 4 days by beta-galactosidase reporter gene assay; format: functional, organism-based; settings: Human immunodeficiency virus 1, NL4-3, HEK-293T, 96 h
Outline: (§1)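 Measured in the proprietary deCIPhR cell-based system using fully replicative virus. Two HIV lab strains from molecular clones differing in coreceptor tropism were used: pNL4-3 (CXCR4 usage) and pNL-AD87 (CCR5 usage). IC50 is the 50% inhibitory concentration in the anti-HIV assay, expressed in μg/mL; IC90 was also determined.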

[2] = tested on: HEK-293T; experiment: (§2) Cytotoxicity against human HEK293T cells after 4 days by Alamar blue assay; format: cell-based; settings: hek-293t, 96 h
[3] = as §2; format: cell-based, HEK-293T; settings: HEK293T cells, read-out: TC50
[4] = tested on: Human immunodeficiency virus 1; experiment: Antiviral activity against CCR5-tropic HIV1 NL-AD87 infected in HEK293T cells assessed as inhibition of viral replication after 4 days by beta-galactosidase reporter gene assay; format: functional, organism-based; settings: Human immunodeficiency virus 1, NL-AD87, HEK-293T, 96 h; outline: as §1
[5] = Selectivity index, ratio of TC50 for human HEK293T cells to IC50 for CXCR4-tropic HIV1 NL4-3 infected in HEK293T cells; format: toxicity, cell-based, HEK-293T; settings: read-out: Selectivity Index
[6] = Selectivity index, ratio of TC50 for human HEK293T cells to IC90 for CXCR4-tropic HIV1 NL4-3 infected in HEK293T cells; format: toxicity, cell-based, HEK-293T; settings: read-out: Selectivity Index
[7] = Selectivity index, ratio of TC50 for human HEK293T cells to IC50 for CCR5-tropic HIV1 NL-AD87 infected in HEK293T cells; format: toxicity, cell-based, HEK-293T; settings: read-out: Selectivity Index
[8] = Selectivity index, ratio of TC50 for human HEK293T cells to IC90 for CCR5-tropic HIV1 NL-AD87 infected in HEK293T cells; format: toxicity, cell-based, HEK-293T; settings: read-out: Selectivity Index

Molecule | IC50 [1] [µg/mL] | IC90 [1] [µg/mL] | TC90 [2] [µg/mL] | CC50 at 96 h [3] [µg/mL] | IC50 [4] [µg/mL] | IC90 [4] [µg/mL] | selectivity ratio [5] | selectivity ratio [6] | selectivity ratio [7] | selectivity ratio [8]
COc1cc2c(c(-c3cc(O)c4c(O)c5oc6c(C(=O)O)cc(C)cc6c(=O)c5c(O)c4c3OC)c1)CC(C)OC2=O (stereo not given) | 21 (≈ 36.7 µM) | 111 (≈ 194 µM) | > 12.5 | > 12.5 | 21 (≈ 36.7 µM) | 111 (≈ 194 µM) | – | – | – | –
enfuvirtide | 0.01 | 0.026 | – | – | 0.01 | 0.026 | – | – | – | –
COc1cc2c(c(-c3cc(O)c4c(O)c5oc6c(C(=O)O)cc(C)cc6c(=O)c5c(OC)c4c3OC)c1)CC(C)OC2=O (stereo not given) | 2 (≈ 3.41 µM) | 22 (≈ 37.5 µM) | 154 (≈ 263 µM) | 31 (≈ 52.9 µM) | 2 (≈ 3.41 µM) | 22 (≈ 37.5 µM) | 15.5 | 7 | 15.5 | 7
